Published values gathered from unrelated publications.
Observed: cell growth or viability

Structure (SMILES)	cell line	assay	setting	IC50
COC1=C2C[C@@H](C)C[C@H](OC)[C@H](O)[C@@H](C)/C=C(\C)[C@H](OC(N)=O)[C@@H](OC)/C=C\C=C(/C)C(=O)NC(=CC1=O)C2=O	A-431	MTT	–	0.048 µM
CC(C)C[C@H](NC(=O)[C@H](Cc1ccccc1)NC(=O)c1cnccn1)B(O)O	M-07e	ATP luminescence	–	0.0053 µM
Cc1cc(NC(=O)c2cccc3cc(-c4cccc5[nH]nc(N)c45)ccc23)ccc1F	D283	CCK-8	72 h	> 20 µM
COc1cc(Nc2nccc(-c3cnn4nc(OC)ccc34)n2)cc(C(F)(F)F)c1	M-07e	ATP luminescence	–	0.11 µM
[Cl-].[Cl-].[Ti+4].c1cc[cH-]c1.c1cc[cH-]c1	HEK-293T	XTT	72 h	> 200 µM
COc1cc([C@@H]2c3cc4c(cc3[C@@H](O[C@@H]3O[C@@H]5CO[C@@H](C)O[C@H]5[C@H](O)[C@H]3O)[C@H]3COC(=O)[C@H]23)OCO4)cc(OC)c1O	CCD-18Co	MTS	72 h	42.2 µM
Cc1cnc(NC2CCOCC2)nc1-n1cnc(C(=O)NC(CN)c2cc(F)cc(Cl)c2)c1 (centres unmarked)	KM-H2	MTS	–	2.6 µM
CC(C)[C@H](N)C(=O)N1CCC[C@H]1B(O)O	TF-1	ATP luminescence	48 h	> 60 µM
O=C(CNC(=O)c1cccc2ccccc12)Nc1ccccc1Oc1ccccc1	SK-N-AS	–	–	0.107 µM
CC(=O)c1ccc(-c2ccc3oc(C(=O)c4cc(O)c(O)c(O)c4)cc3c2)cc1	HEK-293T	ATP luminescence	72 h	1.3 µg/mL
COc1ccc(C[C]2([Ti+2][C]3(Cc4ccc(OC)cc4)C=CC=C3)C=CC=C2)cc1.[Cl-].[Cl-]	HEK-293T	XTT	72 h	> 200 µM
CCN(c1nc(N)c(C(=O)N=C(N)N)nc1Cl)C(C)C	A-431	MTT	3 h	160 µM
Cc1[nH]c(/C=C2\C(=O)Nc3ccc(S(=O)(=O)N(C)c4cccc(Cl)c4)cc32)c(C)c1C(=O)N1CCN(C)CC1	human Myoblast	–	72 h	3.85 µM
COc1cccc(Oc2ccccc2NC(=O)CNC(=O)c2cccc3ccccc23)c1	SK-N-BE(2)-C	–	–	0.236 µM
COC(=O)CN=c1scc(-c2ccccc2)n1-c1ccccc1OC	PANC-03-27	MTT	72 h	13.5 µM
COc1cccc(Oc2ccccc2NC(=O)[C@H](C)NC(=O)c2cccc3ccccc23)c1	SK-N-AS	–	–	1.5 µM

Structure (SMILES)	cell line	assay	setting	IC50
O=c1[nH]cc(S(=O)(=O)Nc2cccc(-c3nnc(-c4cccc(Cl)c4)o3)c2)c(=O)[nH]1	NCI-H292	MTT	24 h	3.81 µM
COC(=O)CN=c1scc(-c2ccccc2)n1-c1ccc(Cl)cc1	PANC-03-27	MTT	72 h	22.1 µM
O=C(c1cc(O)c(O)c(O)c1)c1cc2cc(-c3ccc(CO)cc3)ccc2o1	HEK-293T	ATP luminescence	72 h	1 µg/mL
COC(=O)CN=c1scc(-c2ccccc2)n1-c1ccccc1	PANC-03-27	MTT	72 h	72.2 µM
COc1cc([C@@H]2c3cc4c(cc3[C@@H](O[C@@H]3O[C@@H]5CO[C@@H](C)O[C@H]5[C@H](O)[C@H]3O)[C@H]3COC(=O)[C@H]23)OCO4)cc(OC)c1O	CCD-18Co	MTS	48 h	43.7 µM
CC1=CC(C)(C)N(Cc2ccccc2)c2ccc(O)cc21	Huh-7	MTT	72 h	16 µM
Cc1ccc2nc(-c3ccc(Cl)cc3)n(Cc3ccccc3)c2c1	HepG2	MTT	–	3.22 µM
COc1cc(N2CCC(N3CCN(C)CC3)CC2)ccc1Nc1ncc(Cl)c(Nc2ccccc2S(=O)(=O)C(C)C)n1	human Myoblast	–	72 h	0.45 µM
O=C(CNC(=O)c1cccc2ccccc12)Nc1ccccc1Oc1cccc(O)c1	SK-N-AS	–	–	0.192 µM
O=C(NCc1ccc(CO)cc1)c1c[nH]c2ccc(Cl)cc12	SK-N-BE(2)-C	MTT	–	17 µM
COc1cccc2c1C(=O)c1c(O)c3c(c(O)c1C2=O)C[C@@](O)(C(=O)CO)C[C@@H]3O[C@H]1C[C@H](N)[C@H](O)[C@H](C)O1	NCI-H292	WST-1	72 h	0.03 µM
O=C1/C(=C/c2cc(O)c(O)c(O)c2)Oc2cccc(O)c21	HEK-293T	ATP luminescence	24 h	> 32 µg/mL
Nc1ccn([C@@H]2O[C@H](CO)[C@@H](O)C2(F)F)c(=O)n1	PANC-03-27	MTT	72 h	0.42 µM
O=C(Nc1ccccc1CO)c1c[nH]c2ccc(Cl)cc12	SK-N-BE(2)-C	MTT	–	13 µM
Cc1ccncc1-c1ccc2oc(C(=O)c3cc(O)c(O)c(O)c3)cc2c1	HEK-293T	ATP luminescence	72 h	0.79 µg/mL
COc1cc2c(Oc3ccc(NC(=O)C4(C(=O)Nc5ccc(F)cc5)CC4)cc3F)ccnc2cc1OCCCN1CCOCC1	human Myoblast	–	72 h	0.12 µM
